# Source: ChEMBL document CHEMBL1649531, “In vitro activity of garenoxacin against Streptococcus pneumoniae mutants with characterized resistance mechanisms” (2009)
# How the values were obtained:
# Assay type in all cases: functional
# Streptococcus pneumoniae [1] = experiment: Antibacterial activity against Streptococcus pneumoniae W002 harboring wild-type parC and gyrA genes assessed as mutation prevention concentration after 48 hrs
# Method in brief: (§1)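 A 200 μl culture at 10 log10 CFU/ml was spread on Mueller-Hinton II agar with 5% sheep blood containing drug at a range of concentrations, then incubated at 37°C in 5% CO2. MPC was taken as the lowest concentration preventing colony formation after 48 h. Determinations were done in duplicate.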
# Streptococcus pneumoniae [2] = experiment: Antibacterial activity against Streptococcus pneumoniae D001 harboring parC Ser79Phe and gyrA Gly85Lys mutant genes assessed as mutation prevention concentration after 48 hrs; method in brief: as §1
# Streptococcus pneumoniae [3] = experiment: Antibacterial activity against Streptococcus pneumoniae S001 harboring parC Asp83Asn mutant and wild-type gyrA genes assessed as mutation prevention concentration after 48 hrs; method in brief: as §1
# Streptococcus pneumoniae [4] = experiment: Antibacterial activity against Streptococcus pneumoniae S004 harboring wild-type parC and gyrA Gly85Asn mutant genes assessed as mutation prevention concentration after 48 hrs; method in brief: as §1
# Streptococcus pneumoniae [5] = experiment: Antibacterial activity against Streptococcus pneumoniae D002 harboring parC Ser79Phe and gyrA Ser81Phe mutant genes assessed as mutation prevention concentration after 48 hrs; method in brief: as §1
# Streptococcus pneumoniae [6] = experiment: Antibacterial activity against Streptococcus pneumoniae S003 harboring wild-type parC and gyrA Ser81Phe mutant genes assessed as mutation prevention concentration after 48 hrs; method in brief: as §1
# Streptococcus pneumoniae [7] = experiment: Antibacterial activity against Streptococcus pneumoniae S002 harboring parC Ser79Phe mutant and wild-type gyrA genes assessed as mutation prevention concentration after 48 hrs; method in brief: as §1
# Streptococcus pneumoniae [8] = experiment: Antibacterial activity against Streptococcus pneumoniae W001 harboring wild-type parC and gyrA genes assessed as mutation prevention concentration after 48 hrs; method in brief: as §1
# Streptococcus pneumoniae [9] = experiment: Antibacterial activity against Streptococcus pneumoniae D001 harboring parC Ser79Phe and gyrA Gly85Lys mutant genes
# Streptococcus pneumoniae [10] = experiment: Antibacterial activity against Streptococcus pneumoniae D002 harboring parC Ser79Phe and gyrA Ser81Phe mutant genes
# Streptococcus pneumoniae [11] = experiment: Antibacterial activity against Streptococcus pneumoniae W002 harboring wild-type parC and gyrA genes
# Streptococcus pneumoniae [12] = experiment: Antibacterial activity against Streptococcus pneumoniae D002 assessed as resistant isolates with ParC83 mutation in quinolone resistance-determining regions
# Method in brief: (§2)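 Up to eight colonies per plate were grown individually, and genomic DNA was screened for ParC Ser79/Asp83 and GyrA Ser81/Gly85 changes by PCR-melting curve analysis with labelled hybridization probes. Sequences were confirmed by direct sequencing.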
# Streptococcus pneumoniae [13] = experiment: Antibacterial activity against Streptococcus pneumoniae W001 assessed as resistant isolates with GyrA81 mutation in quinolone resistance-determining regions; method in brief: as §2
# Streptococcus pneumoniae [14] = experiment: Antibacterial activity against Streptococcus pneumoniae S003 harboring wild-type parC and gyrA Ser81Phe mutant genes
# Streptococcus pneumoniae [15] = experiment: Antibacterial activity against Streptococcus pneumoniae W001 assessed as resistant isolates with GyrA85 mutation in quinolone resistance-determining regions; method in brief: as §2
# Streptococcus pneumoniae [16] = experiment: Antibacterial activity against Streptococcus pneumoniae W002
# Streptococcus pneumoniae [17] = experiment: Antibacterial activity against Streptococcus pneumoniae W001
# Streptococcus pneumoniae [18] = experiment: Antibacterial activity against Streptococcus pneumoniae S003 assessed as resistant isolates with GyrA85 mutation in quinolone resistance-determining regions; method in brief: as §2
# Streptococcus pneumoniae [19] = experiment: Antibacterial activity against Streptococcus pneumoniae W002 assessed as resistant isolates with GyrA85 mutation in quinolone resistance-determining regions; method in brief: as §2
# Streptococcus pneumoniae [20] = experiment: Antibacterial activity against Streptococcus pneumoniae S001
# Streptococcus pneumoniae [21] = experiment: Antibacterial activity against Streptococcus pneumoniae S002
# Streptococcus pneumoniae [22] = experiment: Antibacterial activity against Streptococcus pneumoniae S002 harboring parC Ser79Phe mutant and wild-type gyrA genes
# Streptococcus pneumoniae [23] = experiment: Antibacterial activity against Streptococcus pneumoniae S002 assessed as resistant isolates with GyrA81 mutation in quinolone resistance-determining regions; method in brief: as §2
# Streptococcus pneumoniae [24] = experiment: Antibacterial activity against Streptococcus pneumoniae W001 assessed as resistant isolates with ParC79 mutation in quinolone resistance-determining regions; method in brief: as §2
# Streptococcus pneumoniae [25] = experiment: Antibacterial activity against Streptococcus pneumoniae S001 assessed as resistant isolates with ParC79 mutation in quinolone resistance-determining regions; method in brief: as §2
# Streptococcus pneumoniae [26] = experiment: Antibacterial activity against Streptococcus pneumoniae S002 assessed as resistant isolates with ParC83 mutation in quinolone resistance-determining regions; method in brief: as §2
# Streptococcus pneumoniae [27] = experiment: Antibacterial activity against Streptococcus pneumoniae W001 assessed as resistant isolates with ParC83 mutation in quinolone resistance-determining regions; method in brief: as §2
# Streptococcus pneumoniae [28] = experiment: Antibacterial activity against Streptococcus pneumoniae S002 assessed as resistant isolates with GyrA85 mutation in quinolone resistance-determining regions; method in brief: as §2
# Streptococcus pneumoniae [29] = experiment: Antibacterial activity against Streptococcus pneumoniae S004 assessed as resistant isolates with ParC83 mutation in quinolone resistance-determining regions; method in brief: as §2
# Streptococcus pneumoniae [30] = experiment: Antibacterial activity against Streptococcus pneumoniae W002 assessed as resistant isolates with ParC83 mutation in quinolone resistance-determining regions; method in brief: as §2
# Streptococcus pneumoniae [31] = experiment: Antibacterial activity against Streptococcus pneumoniae S004 harboring wild-type parC and gyrA Gly85Asn mutant genes
# Streptococcus pneumoniae [32] = experiment: Antibacterial activity against Streptococcus pneumoniae W002 assessed as resistant isolates with ParC79 mutation in quinolone resistance-determining regions; method in brief: as §2
# Streptococcus pneumoniae [33] = experiment: Antibacterial activity against Streptococcus pneumoniae S001 assessed as resistant isolates with GyrA85 mutation in quinolone resistance-determining regions; method in brief: as §2
# Streptococcus pneumoniae [34] = experiment: Antibacterial activity against Streptococcus pneumoniae S004 assessed as resistant isolates with ParC79 mutation in quinolone resistance-determining regions; method in brief: as §2
# Streptococcus pneumoniae [35] = experiment: Antibacterial activity against Streptococcus pneumoniae D001
# Streptococcus pneumoniae [36] = experiment: Antibacterial activity against Streptococcus pneumoniae S003 assessed as resistant isolates with ParC79 mutation in quinolone resistance-determining regions; method in brief: as §2
# Streptococcus pneumoniae [37] = experiment: Antibacterial activity against Streptococcus pneumoniae S003 assessed as resistant isolates with ParC83 mutation in quinolone resistance-determining regions; method in brief: as §2
# Streptococcus pneumoniae [38] = experiment: Antibacterial activity against Streptococcus pneumoniae S001 harboring parC Asp83Asn mutant and wild-type gyrA genes
# Streptococcus pneumoniae [39] = experiment: Antibacterial activity against Streptococcus pneumoniae W002 assessed as resistant isolates with GyrA81 mutation in quinolone resistance-determining regions; method in brief: as §2
# Streptococcus pneumoniae [40] = experiment: Antibacterial activity against Streptococcus pneumoniae D001 assessed as resistant isolates with GyrA81 mutation in quinolone resistance-determining regions; method in brief: as §2
# Streptococcus pneumoniae [41] = experiment: Antibacterial activity against Streptococcus pneumoniae W001 harboring wild-type parC and gyrA genes
# Streptococcus pneumoniae [42] = experiment: Antibacterial activity against Streptococcus pneumoniae S004 assessed as resistant isolates with GyrA85 mutation in quinolone resistance-determining regions; method in brief: as §2
# Streptococcus pneumoniae [43] = experiment: Antibacterial activity against Streptococcus pneumoniae S004
# Streptococcus pneumoniae [44] = experiment: Antibacterial activity against Streptococcus pneumoniae S001 assessed as resistant isolates with GyrA81 mutation in quinolone resistance-determining regions; method in brief: as §2
# Streptococcus pneumoniae [45] = experiment: Antibacterial activity against Streptococcus pneumoniae S003
# Streptococcus pneumoniae [46] = experiment: Antibacterial activity against Streptococcus pneumoniae D002
# Streptococcus pneumoniae [47] = experiment: Antibacterial activity against Streptococcus pneumoniae D002 assessed as resistant isolates with GyrA85 mutation in quinolone resistance-determining regions; method in brief: as §2
smiles,measurement,setting,value
C[C@H]1COc2c(N3CCN(C)CC3)c(F)cc3c(=O)c(C(=O)O)cn1c23.C[C@H]1COc2c(N3CCN(C)CC3)c(F)cc3c(=O)c(C(=O)O)cn1c23.O [LEVOFLOXACIN],Activity,Streptococcus pneumoniae [1],2 µg/mL
same,Activity,Streptococcus pneumoniae [2],128 µg/mL
same,Activity,Streptococcus pneumoniae [3],16 µg/mL
same,Activity,Streptococcus pneumoniae [4],32 µg/mL
same,Activity,Streptococcus pneumoniae [5],128 µg/mL
same,Activity,Streptococcus pneumoniae [6],32 µg/mL
same,Activity,Streptococcus pneumoniae [7],16 µg/mL
same,Activity,Streptococcus pneumoniae [8],2 µg/mL
O=C(O)c1cn(C2CC2)c2cc(N3CCNCC3)c(F)cc2c1=O [CIPROFLOXACIN],MIC,Streptococcus pneumoniae [9],32 µg/mL
same,Activity,Streptococcus pneumoniae [1],8 µg/mL
same,Activity,Streptococcus pneumoniae [2],256 µg/mL
same,Activity,Streptococcus pneumoniae [3],128 µg/mL
same,Activity,Streptococcus pneumoniae [4],64 µg/mL
same,Activity,Streptococcus pneumoniae [5],256 µg/mL
same,Activity,Streptococcus pneumoniae [6],64 µg/mL
same,MIC,Streptococcus pneumoniae [10],8 µg/mL
same,Activity,Streptococcus pneumoniae [7],128 µg/mL
same,MIC,Streptococcus pneumoniae [11],0.25 µg/mL
same,Activity,Streptococcus pneumoniae [8],8 µg/mL
C[C@H]1NCc2cc(-c3ccc4c(=O)c(C(=O)O)cn(C5CC5)c4c3OC(F)F)ccc21 [GARENOXACIN],Activity,Streptococcus pneumoniae [12],21%
same,Activity,Streptococcus pneumoniae [13],50%
same,MIC,Streptococcus pneumoniae [9],0.25 µg/mL
same,MIC,Streptococcus pneumoniae [14],0.06 µg/mL
same,Activity,Streptococcus pneumoniae [1],0.12 µg/mL
same,Activity,Streptococcus pneumoniae [2],4 µg/mL
same,Activity,Streptococcus pneumoniae [15],12%
same,Activity,Streptococcus pneumoniae [3],1 µg/mL
same,MIC,Streptococcus pneumoniae [16],0.015 µg/mL
same,Activity,Streptococcus pneumoniae [4],2 µg/mL
same,MIC,Streptococcus pneumoniae [17],0.015 µg/mL
same,Activity,Streptococcus pneumoniae [5],4 µg/mL
same,Activity,Streptococcus pneumoniae [6],2 µg/mL
same,Activity,Streptococcus pneumoniae [18],0%
same,Activity,Streptococcus pneumoniae [19],0%
same,MIC,Streptococcus pneumoniae [20],0.03 µg/mL
same,MIC,Streptococcus pneumoniae [10],0.5 µg/mL
same,MIC,Streptococcus pneumoniae [21],0.06 µg/mL
same,MIC,Streptococcus pneumoniae [22],0.06 µg/mL
same,Activity,Streptococcus pneumoniae [23],48%
same,Activity,Streptococcus pneumoniae [7],1 µg/mL
same,Activity,Streptococcus pneumoniae [24],0%
same,MIC,Streptococcus pneumoniae [11],0.015 µg/mL
same,Activity,Streptococcus pneumoniae [8],0.12 µg/mL
same,Activity,Streptococcus pneumoniae [25],0%
same,Activity,Streptococcus pneumoniae [26],0%
same,Activity,Streptococcus pneumoniae [27],0%
same,Activity,Streptococcus pneumoniae [28],9%
same,Activity,Streptococcus pneumoniae [29],0%
same,Activity,Streptococcus pneumoniae [30],0%
same,MIC,Streptococcus pneumoniae [31],0.06 µg/mL
same,Activity,Streptococcus pneumoniae [32],0%
same,Activity,Streptococcus pneumoniae [33],0%
same,Activity,Streptococcus pneumoniae [34],56%
same,MIC,Streptococcus pneumoniae [35],0.25 µg/mL
same,Activity,Streptococcus pneumoniae [36],65%
same,Activity,Streptococcus pneumoniae [37],0%
same,MIC,Streptococcus pneumoniae [38],0.03 µg/mL
same,Activity,Streptococcus pneumoniae [39],67%
same,Activity,Streptococcus pneumoniae [40],70%
same,MIC,Streptococcus pneumoniae [41],0.015 µg/mL
same,Activity,Streptococcus pneumoniae [42],0%
same,MIC,Streptococcus pneumoniae [43],0.06 µg/mL
same,Activity,Streptococcus pneumoniae [44],77%
same,MIC,Streptococcus pneumoniae [45],0.06 µg/mL
same,MIC,Streptococcus pneumoniae [46],0.5 µg/mL
same,Activity,Streptococcus pneumoniae [47],50%
